Source: PubChem BioAssay (several laboratories)
ABCB1 inh = blocks JC-1 efflux by human ABCB1 transporter; P08183; CCRF-Adr cells, flow cytometry; inhibition, % at 6.6 µM; 0.067% of 190,000 active; AID 1326; in the data active means inhibition above about 40%;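 further: 0% = vehicle and 100% = reference inhibitor; higher value means more JC-1 retained so stronger ABCB1 efflux block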
MT stabilizer = stabilizes microtubules in HeLa cells. HeLa tubulin immunostaining HCS, 24 h; share of cells brighter than vehicle mean+2SD. % tubulin-high responders, % at 10 µM. 0.83% of 200,000 active. AID 2205;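 active means plate Z-score above 3 for both tubulin-high and condensed-nucleus cell shares, with cell loss under 80%, at 10 µM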;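 further: anti alpha tubulin signal scored within the nucleus-defined area of each cell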
PKD1 kinase inh = inhibitors of human PKD1 kinase; Q15139; 0.056% of 200,000 active; PKD1 kinase fluorescence polarization assay; inhibition, % (no concentration beside the values); in the data active means inhibition above about 50%
bCat nuc transl = modulators of beta-catenin nuclear translocation | AID 1665 | nuclear translocation activity, % at 5 µM | 0.3% of 190,000 active | HeLa beta-catenin nuclear translocation, immunofluorescence imaging;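 active means nuclear translocation activity above 50% at 5 µM, with a well cell count of 50 or more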;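 further: per-cell ratio of nuclear to cytoplasmic median beta-catenin stain intensity; plate controls were DMSO negative control for no effect and GSK-3 inhibitor IX positive control for full effect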
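Technique: fluorescence imaging of beta-catenin antibody stain plus DAPI / Material: human HeLa cell line / Incubation: compound treatment 24 h, 37°C, 5% CO2 / Read-out basis: % activation of per-cell nuclear versus cytoplasmic median beta-catenin signal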
ABCG2 inh = human ABCG2 inhibition, ABCB1 as counter-screen. AID 1325. IgMXP3 cells, JC-1 efflux, flow cytometry. 0.1% of 190,000 active. Q9UNQ0. inhibition, % at 6.6 µM;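 active means inhibition above 80%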;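 further: 0% = DMSO and 100% = nicardipine control wells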
Target sequence (Q9UNQ0 whole entry, looked up): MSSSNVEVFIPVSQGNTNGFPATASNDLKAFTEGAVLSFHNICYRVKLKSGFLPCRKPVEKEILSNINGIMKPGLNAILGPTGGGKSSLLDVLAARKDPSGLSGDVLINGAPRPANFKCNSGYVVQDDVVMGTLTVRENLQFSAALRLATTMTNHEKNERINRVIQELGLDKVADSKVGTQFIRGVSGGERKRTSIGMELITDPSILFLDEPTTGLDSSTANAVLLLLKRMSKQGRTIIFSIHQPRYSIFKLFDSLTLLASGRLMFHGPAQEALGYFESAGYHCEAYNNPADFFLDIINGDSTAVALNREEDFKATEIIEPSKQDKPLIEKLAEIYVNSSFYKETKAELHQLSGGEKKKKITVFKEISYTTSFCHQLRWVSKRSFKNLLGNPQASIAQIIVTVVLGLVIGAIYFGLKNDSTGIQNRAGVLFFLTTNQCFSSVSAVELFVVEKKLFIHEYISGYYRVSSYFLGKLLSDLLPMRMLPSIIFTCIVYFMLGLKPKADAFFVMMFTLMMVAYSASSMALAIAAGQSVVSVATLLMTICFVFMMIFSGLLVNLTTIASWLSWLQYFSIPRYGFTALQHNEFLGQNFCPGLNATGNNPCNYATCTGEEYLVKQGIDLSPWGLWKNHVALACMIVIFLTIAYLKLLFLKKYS
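Times: 10 min at 25 °C | Test system: Two drug-resistant human cell lines, ABCG2 and ABCB1 | Quantity: 3 million cells/mL final, two lines in 1:1 ratio | Signal: Flow cytometry, 530 nm JC-1 signal | Dosing: Compound at 6.6 µM | Controls: Nicardipine and DMSO wells | Reagent: JC-1 as fluorescent efflux pump substrate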
* = called active by the depositor; x = no result given. Most compounds without a hit are left out; they make up all but 1% or so of the library.

SMILES	ABCB1 inh	MT stabilizer	PKD1 kinase inh	bCat nuc transl	ABCG2 inh
CCCCC/C(=N\NC(=O)CCC(=O)NCc1ccccc1)c1ccccc1	1.3	3.4	-4.5	-1.3	12.5
CC(C)c1onc(C(=O)N2CCC(C(N)=O)CC2)c1[N+](=O)[O-]	x	x	x	-0.7	x
Nc1cccc(C(=O)N/N=C/c2ccsc2)c1	-0.8	3.9	3.9	-2.4	-2.6
O=C1S/C(=C\c2ccc(N3CCOCC3)o2)C(=O)N1Cc1ccc(F)cc1	7.7	1.7	-19.8	0.6	106.7*
CCOC(=O)N1CCc2c(sc3c2C(=O)NC(c2ccccc2)N3)C1 (configuration not stated)	0.8	21.6*	-17.6	133.5*	6.9
Cc1noc(C)c1COc1cccc(C(=O)Nc2ccc3c(c2)OCO3)c1	1.6	16.9*	-3.4	7.8	6.4
COc1ccc(NC(=O)CC2CCCC2)cc1S(=O)(=O)N1CCCCC1	-0.2	1.6	6.0	0.2	2.2
CCc1nc(N2CCN(C(=O)c3ccco3)CC2)c2oc3ccccc3c2n1	1.6	26.7*	4.5	14.2	-0.6
CCC1=Nc2cc(C(=O)NCc3ccco3)ccc2Sc2ccc(C)cc21	5.7	4.2	-2.8	74.4*	9.3
CCCn1nnc(NC(=S)NC(=O)c2cccs2)n1	-0.7	2.2	-0.8	-4.5	-3.5
CCOc1ccc2ccccc2c1C(=O)N1CCN(c2ccccc2)CC1	0.5	47.1*	-5.0	1.3	1.5
CCN(CC)CCNC1=NCCn2c1cc1cc(OC)ccc12	0.3	1.6	1.9	x	1.4
COc1ccc(C(=O)N2CCN(c3cccc(Cl)c3)CC2)c(OC)c1	0.1	43.7*	-7.4	x	1.1
COc1ccc(S(=O)(=O)N2c3ccccc3OCC2c2ccccc2)cc1 (configuration not stated)	0.5	23.3*	-11.3	1.2	0.8
CC(C)NCCCCOc1ccc(Br)cc1Cl	0.4	2.6	-2.0	-2.7	1.9
O=C(NC12CC3CC(CC(C3)C1)C2)N1CCN(C(=O)c2ccco2)CC1	0.1	3.8	-8.8	-5.8	13.8
CCOC(=O)c1c(C)c(C(=O)Nc2ccc(N(C)C)cc2)c(C)n1CC	-0.2	13.5*	11.4	-4.3	-1.2
Cc1cc(C)c(S(=O)(=O)NNC(=O)C2CCN(Cc3ccccc3)CC2)c(C)c1	0.1	2.8	-4.8	x	0.1
CCC1=Nc2cc(C(=O)NCCCOC)ccc2Sc2ccccc21	-0.4	25.0*	0.0	x	6.9
Cc1nn(-c2ccccc2)c2[nH]c(=O)c(CNc3ccc(N4CCOCC4)cc3)cc12	-2.3	52.3*	-10.1	0.6	-1.6
COc1ccc(C2=NOC(C(=O)NCc3ccc(F)cc3)C2)cc1 (configuration not stated)	0.6	6.3	-2.5	65.4*	4.8
CCCC1=Nc2cc(C(=O)NCCCOC(C)C)ccc2Sc2ccccc21	0.1	22.3*	-2.1	71.5*	-0.1
CCOc1ccc2nc(SCC(=O)Nc3cc4c(cc3C(C)=O)OCO4)[nH]c2c1	1.2	2.2	1.6	-0.1	3.2
CC1=C(C(=O)OCc2ccc3c(c2)OCO3)C(c2ccc(Cl)cc2)NC(=O)N1 (configuration not stated)	2.0	15.8*	-9.5	-0.4	9.2
COc1ccc2[nH]c3c(NCc4ccco4)ncnc3c2c1	0.3	27.0*	-1.0	6.1	2.2
SMILES	ABCB1 inh	MT stabilizer	PKD1 kinase inh	bCat nuc transl	ABCG2 inh
N#Cc1c(Nc2ccccc2)sc(C(=O)C2CC2)c1N	-0.2	4.2	-2.0	-2.5	-0.8
Cc1ccc(NC2=NC3(CCCC3)N=C(N)N2)c(C)c1	2.0	24.6*	-4.7	-1.1	2.6
O=C(/C=C/c1ccco1)Nc1ccccn1	0.0	17.5	-4.0	45.2	3.4
O=C(O)Cc1cn(Cc2ccc(F)cc2)c2ccccc12	-0.1	2.1	-3.2	-0.2	0.2
Cc1ccc2nc(/C(C#N)=C/c3cn[nH]c3-c3ccc(F)cc3)[nH]c2c1	0.4	35.8*	6.6	100.2*	0.7
O=S(Cc1ccc(Cl)cc1)CC(O)(c1ccccc1)c1ccccc1 (configuration not stated)	1.2	32.6*	-4.4	-0.7	12.6
CCOc1ccccc1C(=O)N1CCN(c2cccc(Cl)c2)CC1	0.3	14.8*	-1.8	68.6*	1.0
Cn1cc(CN2CCC(C(O)c3cccs3)CC2)c(-c2ccccc2F)n1 (configuration not stated)	x	x	x	2.0	x
O=C(NC1CCSC1=O)C1CCCCC1 (configuration not stated)	0.1	3.7	-9.5	-3.2	0.1
COc1cccc(C(=O)c2c(C)c(CCC#N)n3ccccc23)c1OC	0.0	5.2	-4.4	-0.6	1.7
Cc1nc(-c2ccc(S(=O)(=O)Oc3ccc(Cl)cc3Cl)s2)cs1	x	x	x	0.2	x
CCOC(=O)c1[nH]c(C)c(C(=O)N2CCN(c3ccccc3)CC2)c1C	-0.2	4.6	-2.8	-1.4	-1.1
CCC1(C)Cc2c(sc3c2c2ncnn2c2nnc(SCC(=O)NCc4ccco4)n32)CO1 (configuration not stated)	0.1	13.3*	-2.2	-2.2	1.1
N#CC1=C(SCC(=O)Nc2nccs2)NC(=O)CC1c1ccccc1 (configuration not stated)	0.2	40.4*	-3.8	x	0.4
O=C(NCc1ccc2c(c1)CCO2)Nc1ccccc1	x	x	x	-0.6	x
C=CCSc1nc2ccsc2c(=O)n1-c1cccnc1	0.6	2.1	-4.1	-0.8	1.8
CSC1=NC(C(Cl)(Cl)Cl)N=C(c2ccc(C)cc2)N1 (configuration not stated)	0.4	7.7	8.4	108.3*	4.3
Cc1[nH][nH]c(=O)c1C(c1c(C)[nH][nH]c1=O)c1cn(Cc2ccc(Cl)c(Cl)c2)c2ccccc12	0.1	5.6	9.5	98.8*	1.6
CCOc1cc(C#N)c(NC(=O)c2ccco2)cc1OCC	0.3	39.6*	-0.7	8.5	5.1
CCOc1cc(N2CCOCC2)c(OCC)cc1NS(=O)(=O)c1ccc(Cl)s1	-0.1	39.8*	-6.7	9.5	0.5
COc1ccc(S(=O)(=O)N2c3ccccc3OCC2C(C)(C)C)cc1 (configuration not stated)	-0.5	13.7*	1.3	8.8	0.2
CC1(C)Cc2ccccc2-c2nc(NCCCO)[nH]c(=O)c21	x	x	x	1.2	x
Cc1cccc(N2CCN(C(=O)N3CCCCC3)CC2)c1C	0.7	3.4	4.9	2.5	0.6
CCCOc1ccc(N2C(=O)CC(N3CCC(c4nc5ccccc5o4)CC3)C2=O)cc1 (configuration not stated)	0.9	3.5	-5.1	-4.3	7.2
Cc1cccc(-n2ccnc2SCC(=O)Nc2nccs2)c1C	-6.3	4.1	-6.0	-1.1	-3.1
